Molecules are shown by their SMILES. The source made the active and inactive calls. The calls are words filed in the database; no cut-off is given here.

One assay has as its system HCT-116. The assay is described as follows: Cytotoxicity against human HCT116 cells after 72 hrs by MTS assay. Format: functional, cell-based. The note with it: HCT-116, 72 h.
Assay [1] relates to KB. Nature of the assay: Induction of cell cycle arrest in human KB cells assessed as accumulation at subG1 phase at 50 nM after 48 hrs by propidium iodide staining-based flow cytometry (reference value: 1.2%). The assay is classed as functional. In general terms: Flow cytometry measures light scatter and fluorescence of single cells or particles in a stream.
The subject of assay [2] is KB. The assay is described as follows: Induction of cell cycle arrest in human KB cells assessed as accumulation at S phase at 50 nM after 48 hrs by propidium iodide staining-based flow cytometry (reference value: 18.4%). The assay is classed as functional.
The test system of assay [3] is KB. The assay is described as follows: Induction of cell cycle arrest in human KB cells assessed as accumulation at G0/G1phase at 50 nM after 24 hrs by propidium iodide staining-based flow cytometry (reference value: 72.9%). Format: functional.
The subject of assay [4] is HL-60. Nature of the assay: Induction of apoptosis in human HL60 cells assessed as viable cells at 50 nM after 48 hrs by annexin-V-PE/7-AAD staining (reference value: 97.4%). The assay is classed as functional. The note with it: HL-60, 48 h, read-out: Activity.
Assay [5] relates to HL-60. Nature of the assay: Induction of apoptosis in human HL60 cells assessed as viable cells at 50 nM after24 hrs by annexin-V-PE/7-AAD staining (reference value: 97.2%). Format: functional. The note with it: read-out: Activity.
For the next assay, the system named is MIA PaCa-2. Nature of the assay: Cytotoxicity against human MIAPaCa2 cells after 72 hrs by MTS assay. Format: functional, cell-based. The note with it: MIA PaCa-2, 72 h. (Tetrazolium assays rely on reduction of a dye to a coloured formazan, in cell work by metabolically active cells.)
In a further assay the test system is K562. Nature of the assay: Cytotoxicity against human K562 cells after 72 hrs by MTS assay. The note with it: K562, 72 h. Format: functional, cell-based.
In a further assay the test system is A549. Nature of the assay: Cytotoxicity against human A549 cells after 72 hrs by MTS assay. Format: functional, cell-based. The note with it: A549, 72 h.
The next assay concerns OVCAR-8. The assay is described as follows: Cytotoxicity against human OVCAR8 cells after 72 hrs by MTS assay. The note with it: OVCAR-8, 72 h. Format: functional, cell-based.
In assay [6] the test system is HL-60. Nature of the assay: Induction of apoptosis in human HL60 cells assessed as induction of caspase 3/7 activation at 100 nM relative to control. The assay is classed as functional. The method, boiled down: (§1)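 HL60 cells (20,000/well) were treated 24 and 48 h with compounds in DMSO. Vehicle and doxorubicine served as controls. Fluorescence (ex 360/em 465 nm) was followed over 3 h.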

Assay [7] relates to KB. Nature of the assay: Cytotoxicity against human KB cells at 10^-6 M after 72 hrs by MTS assay. The assay is classed as functional. An outline of the steps:
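KB cells in D-MEM with 10% FCS were seeded at 600 cells/well and dosed 24 h later with flavone at 10^-6 M in DMSO. Controls received DMSO at 1% final. After 72 h, MTS was added for 3 h at 37 °C and A490 read in triplicate. Growth inhibition (%) = (1 − OD treated/OD control)×100.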

The test system of assay [8] is KB. The assay is described as follows: Induction of cell cycle arrest in human KB cells assessed as accumulation at G0/G1phase at 50 nM after 48 hrs by propidium iodide staining-based flow cytometry (reference value: 66.6%). Format: functional.
Assay [9] is described as follows: Cytotoxicity against human HL60R cells after 72 hrs by MTS assay. Format: functional, cell-based. The note with it: HL-60, 72 h.
Assay [10] has as its system HL-60. The assay is described as follows: Cytotoxicity against human HL60 cells after 72 hrs by MTS assay. The assay is classed as functional, cell-based. The note with it: HL-60, 72 h.
Assay [11] deals with HL-60. Nature of the assay: Induction of apoptosis in human HL60 cells assessed as early apoptosis cells at 50 nM after24 hrs by annexin-V-PE/7-AAD staining (reference value: 2.6%). Format: functional.
Assay [12] is described as follows: Cytotoxicity against human MCF7/R cells after 72 hrs by MTS assay. Format: functional, cell-based. The note with it: MCF7R.
The test system of the next assay is HCT-15. The assay is described as follows: Cytotoxicity against human HCT15 cells after 72 hrs by MTS assay. The assay is classed as functional, cell-based. The note with it: HCT-15, 72 h.
Assay [13] deals with KB. Nature of the assay: Induction of cell cycle arrest in human KB cells assessed as accumulation at G2/M phase at 50 nM after 48 hrs by propidium iodide staining-based flow cytometry (reference value: 13.8%). Format: functional.
Assay [14] is described as follows: Inhibition of sheep brain tubulin polymerization at 2x10'-5 M after 5 mins. Also on record: species or system Ovis aries. The method, boiled down:
(§2)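 Sheep brain microtubule proteins were purified by two assembly/disassembly cycles (37 °C/0 °C) in 100 mM MES pH 6.6, 1 mM EGTA, 0.5 mM MgCl2. Polymerization rate was followed by turbidity at 350 nm, with deoxypodophyllotoxin as reference. Compounds were tested at ~2×10^-5 M for % inhibition, with IC50 determined for selected compounds.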

Assay [15] relates to KB. The assay is described as follows: Induction of cell cycle arrest in human KB cells assessed as accumulation at G2/M phase at 50 nM after 24 hrs by propidium iodide staining-based flow cytometry (reference value: 19.6%). The assay is classed as functional.
Assay [16] deals with KB. The assay is described as follows: Induction of cell cycle arrest in human KB cells assessed as accumulation at S phase at 50 nM after 24 hrs by propidium iodide staining-based flow cytometry (reference value: 6.9%). Format: functional.
In another assay the test system is HepG2. The assay is described as follows: Cytotoxicity against human HepG2 cells after 72 hrs by MTS assay. Format: functional, cell-based. The note with it: HepG2, 72 h.
A further assay deals with SK-OV-3. Nature of the assay: Cytotoxicity against human SKOV3 cells after 72 hrs by MTS assay. Format: functional, cell-based. The note with it: SK-OV-3, 72 h.
Assay [17] concerns HL-60. The assay is described as follows: Induction of apoptosis in human HL60 cells assessed as late apoptosis cells at 50 nM after 48 hrs by annexin-V-PE/7-AAD staining (reference value: 0.1%). Format: functional.
For the next assay, the system named is HT-29. The assay is described as follows: Cytotoxicity against human HT-29 cells after 72 hrs by MTS assay. The assay is classed as functional, cell-based. The note with it: HT-29, 72 h.
Assay [18] relates to HL-60. Nature of the assay: Induction of apoptosis in human HL60 cells assessed as early apoptosis cells at 50 nM after 48 hrs by annexin-V-PE/7-AAD staining (reference value: 2.5%). The assay is classed as functional.
Assay [19] deals with KB. The assay is described as follows: Induction of cell cycle arrest in human KB cells assessed as accumulation at subG1 phase at 50 nM after 24 hrs by propidium iodide staining-based flow cytometry (reference value: 0.7%). The assay is classed as functional.
Assay [20] deals with KB. The assay is described as follows: Cytotoxicity against human KB cells after 72 hrs by MTS assay. The assay is classed as functional, cell-based.
The next assay deals with SF-268. The assay is described as follows: Cytotoxicity against human SF268 cells after 72 hrs by MTS assay. Format: functional, cell-based. The note with it: SF-268, 72 h.
Another assay deals with PC-3. Nature of the assay: Cytotoxicity against human PC3 cells after 72 hrs by MTS assay. Format: functional, cell-based. The note with it: PC-3, 72 h.
The test system of assay [21] is HL-60. Nature of the assay: Induction of apoptosis in human HL60 cells assessed as late apoptosis cells at 50 nM after24 hrs by annexin-V-PE/7-AAD staining (reference value: 0.2%). The assay is classed as functional.
Assay [22] has as its system HL-60. The assay is described as follows: Induction of apoptosis in human HL60 cells assessed as induction of caspase 3/7 activation at 100 uM. Format: functional, cell-based. An outline of the steps:
as §1

The species entered for another assay is Ovis aries. The assay is described as follows: Inhibition of sheep brain tubulin polymerization after 5 mins. The method, boiled down:
as §2

By IC50 is commonly meant the concentration that gives 50% inhibition. A high value points to a need for much substance. As to `COc1ccc(-c2oc3c(OC)c(OC)c(OC)c(O)c3c(=O)c2OC)cc1N`, the IC50 in the assay with HCT-116 is 25 nM; in the assay with MIA PaCa-2, 33 nM; in the assay with K562 it was 9 nM; in the assay on A549, 32 nM; in the assay with OVCAR-8, 105 nM; in [9], 14 nM. Besides, the IC50 was determined as 36 nM with HL-60 [10]; 34 nM in assay [12]; 12 nM in the assay on HCT-15; 13000 nM in assay [14]; 81 nM in the assay on HepG2; 37 nM with SK-OV-3. The IC50 in the assay on HT-29 is 50 nM; in the assay on KB [20] it was 25 nM; in the assay on SF-268 it was 400 nM; in the assay on PC-3 it was over 1000 nM. Besides, the Activity is listed as 15.5% in the assay on KB [1]; 32% in the assay on KB [2]; 39.3% in the assay with KB [3]; 96% with KB [7]; 38.5% in the assay with KB [8]; 20.7% with HL-60 [11]. Also, the Activity is 14% with KB [13]; 34.5% in the assay with KB [15]; 19.2% in the assay on KB [16]; 2.2% in the assay with HL-60 [17]; 37.6% in the assay on HL-60 [18]; 7.3% with KB [19]. Further, the Activity in the assay with HL-60 [21] was 2.1%. Moreover, the viability at 0.05 µM in the assay with HL-60 [4] was determined as 60.1%; in the assay with HL-60 [5] it was 77.1%. Moreover, in the assay on HL-60 [6], the “fold change (FC)” value was 3.2.
One may read the inhibition as the change of the read-out against control, counted positive when it falls. Higher therefore signals strong suppression. Turning to `COc1ccc(-c2oc3c(OC)c(OC)c(OC)c(OC)c3c(=O)c2OC)cc1N`, the Activity with KB [7] came to 17%. For the same compound, in the assay with HL-60 [22], the outcome was inactive. In addition, the inhibition in the assay listed under Ovis aries was 5%.

(Values after ChEMBL document CHEMBL1641374, “Synthesis of antiproliferative flavones from calycopterin, major flavonoid of Calycopteris floribunda Lamk” (Bioorg Med Chem, 2011).)
